The record followed here is ChEMBL document CHEMBL1127367, “Antiproliferative properties of polyamine analogues: a structure-activity study” (J Med Chem, 1994).

Bounds are passed on as bounds.

Test [1] has as its system L1210. The test is described as follows: Compound was evaluated for its impact on spermidine levels after 48 hr at concentration 500 uM. It counts as functional, Mus musculus.
The test system of test [2] is L1210. In words: In vitro inhibition of L1210 growth after 96 hours. Format: functional, cell-based. To be noted: Mus musculus, L1210, 96 h. The procedure, abridged:
(§1)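 Log-phase L1210 cultures (0.5–1.0 × 10^5 cells/mL) treated with analogue diluted in sterile water and filter-sterilized. After 48 h, cells were reseeded and grown a further 48 h for the 96 h point. Cells counted by Coulter counter. % growth = (treated − inoculum)/(untreated − inoculum) × 100.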

For test [3], the system named is L1210. The test is described as follows: Compound was evaluated for its impact on putrescine (Put) levels after 48 hr at concentration 100 uM. It counts as functional, Mus musculus.
Test [4] concerns L1210. The test is described as follows: Compound was evaluated for its impact on spermine levels after 48 hr at concentration 100 uM. It counts as functional, Mus musculus.
The test system of test [5] is L1210. In words: In vitro inhibition of L1210 growth after 48 hours. To be noted: Mus musculus, L1210, 48 h. Format: functional, cell-based. The procedure, abridged:
as §1

For test [6], the system named is L1210. The test is described as follows: Inhibition of radiolabeled spermidine uptake into L1210 cells in vitro. It counts as functional, cell-based, Mus musculus.
Test [7] addresses T1, Ornithine decarboxylase (Mus musculus) (UniProt P00860).
T1 sequence (whole entry): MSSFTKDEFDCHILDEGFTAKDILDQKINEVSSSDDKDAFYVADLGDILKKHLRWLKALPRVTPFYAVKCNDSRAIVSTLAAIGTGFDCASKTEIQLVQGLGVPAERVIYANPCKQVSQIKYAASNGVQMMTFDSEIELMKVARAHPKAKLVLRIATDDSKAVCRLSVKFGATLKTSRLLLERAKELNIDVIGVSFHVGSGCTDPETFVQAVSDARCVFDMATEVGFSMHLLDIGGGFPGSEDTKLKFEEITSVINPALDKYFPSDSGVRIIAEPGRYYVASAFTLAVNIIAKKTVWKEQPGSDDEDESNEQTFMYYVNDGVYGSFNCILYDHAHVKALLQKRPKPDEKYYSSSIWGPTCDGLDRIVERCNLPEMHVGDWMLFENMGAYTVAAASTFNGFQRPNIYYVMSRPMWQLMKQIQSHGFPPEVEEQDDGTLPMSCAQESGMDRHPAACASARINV
In words: Inhibition of ornithine decarboxylase (ODC) activity. It counts as functional. More on the design: concentration or dose not given beside the values.

Test [8] deals with L1210. The test is described as follows: Compound level in L1210 cells after 48 hours of incubation at initial concentration of 100 uM is expressed as nmol/10e6 cells. Format: functional, Mus musculus. More on the design: unit: nmol/10^6 cells.
Test [9] has as its target T2, S-adenosylmethionine decarboxylase proenzyme 1 (Mus musculus) (UniProt P0DMN7).
T2 sequence (whole entry): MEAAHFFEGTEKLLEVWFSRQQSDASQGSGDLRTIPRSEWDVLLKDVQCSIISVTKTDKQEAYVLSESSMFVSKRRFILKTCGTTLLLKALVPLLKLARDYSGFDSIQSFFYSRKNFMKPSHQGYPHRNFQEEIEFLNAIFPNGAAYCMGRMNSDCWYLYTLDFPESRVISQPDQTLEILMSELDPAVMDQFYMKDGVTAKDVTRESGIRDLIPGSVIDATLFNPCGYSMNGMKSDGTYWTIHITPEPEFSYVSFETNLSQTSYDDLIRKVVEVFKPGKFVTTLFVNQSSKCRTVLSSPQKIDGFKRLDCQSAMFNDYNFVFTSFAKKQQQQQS
In words: Inhibition of S-Adenosyl-methionine decarboxylase (AdoMetDC) activity. The arrangement: concentration or dose not given beside the values. Format: functional.

Test [10] relates to L1210. In words: Compound was evaluated for its impact on spermine levels after 48 hr at concentration 500 uM. Format: functional, Mus musculus.
Test [11] deals with Spermidine/spermine N(1)-acetyltransferase (SAT) (Mus musculus) (UniProt Q6P8J2+P48026). In words: […] spermidine/spermine N1-Acetyltransferase (SSAT) activity. It counts as functional. The arrangement: concentration or dose not given beside the values.
Test [12] deals with L1210. The test is described as follows: Compound was evaluated for its impact on spermidine levels after 48 hr at concentration 100 uM. It counts as functional, Mus musculus.
Test [13] deals with L1210. The test is described as follows: Compound was evaluated for its impact on putrescine (Put) levels after 48 hr at concentration 500 uM. It counts as functional, Mus musculus.
The subject of test [14] is L1210. In words: Compound level in L1210 cells after 48 hours of incubation at initial concentration of 500 uM is expressed as nmol/10e6 cells. It counts as functional, Mus musculus. The arrangement: unit: nmol/10^6 cells.
In test [15] the test system is S-adenosylmethionine decarboxylase (Mus musculus). In words: Effect of compound on S-Adenosyl-methionine decarboxylase (AdoMetDC) activity expressed as percent of untreated control for (AdoMetDC) (1 uM at 6 hr).
In test [16] the test system is L1210. The test is described as follows: Compound was evaluated for its impact on spermine […] levels after 48 hr at concentration 100 uM. Format: functional, Mus musculus. The procedure, abridged: (§2)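 L1210 suspension cultures were grown in RPMI-1640 with 10% NuSerum, 2% HEPES-MOPS and 1 mM aminoguanidine (37 °C, 5% CO2). Log-phase cells were treated for 48 h, then washed twice in cold RPMI-1640 and pelleted. Pellets were extracted with 0.6 N perchloric acid, and supernatants were held at −20 °C until HPLC. Polyamine levels are given as % of untreated controls.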

For test [17], the target named is T1, Ornithine decarboxylase (Mus musculus). In words: Effect of compound on ornithine decarboxylase (ODC)activity expressed as percent of untreated control for ODC (1 uM at 4 h(or 48h)). The method, boiled down:
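L1210 cells exposed to 1 μM analogue for 4 h, or for 48 h in some cases. ODC activity measured as 14CO2 released from [14C]carboxyl-labeled L-ornithine and expressed as % of untreated control.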

The subject of test [18] is L1210. The test is described as follows: Compound was evaluated for its impact on spermine […] levels after 48 hr at concentration 500 uM. It counts as functional, Mus musculus. The procedure, abridged:
as §2

Chain of Spermidine/spermine N(1)-acetyltransferase (SAT) (Mus musculus) (P48026 whole entry, looked up): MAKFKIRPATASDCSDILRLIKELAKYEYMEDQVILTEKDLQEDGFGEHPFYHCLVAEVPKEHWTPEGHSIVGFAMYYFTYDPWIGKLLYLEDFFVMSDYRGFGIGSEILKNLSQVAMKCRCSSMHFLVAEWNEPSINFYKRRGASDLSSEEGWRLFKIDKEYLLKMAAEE
Chain of Spermidine/spermine N(1)-acetyltransferase (SAT) (Mus musculus) (Q6P8J2 whole entry, looked up): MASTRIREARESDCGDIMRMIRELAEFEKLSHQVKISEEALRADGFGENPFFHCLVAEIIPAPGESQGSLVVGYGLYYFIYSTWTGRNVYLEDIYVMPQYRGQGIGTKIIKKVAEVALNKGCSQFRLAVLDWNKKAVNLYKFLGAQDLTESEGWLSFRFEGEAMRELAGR

As usually defined, the IC50 is the concentration needed to halve the response being measured. What is called Ki is a dissociation constant, usually derived from enzyme kinetics or from competition with a known ligand. Take `CNCCCNCCCNCCCNC`: the Polyamine is 3% with L1210 [1]; 0% in the test on L1210 [3]; 36% with L1210 [4]; 27% in the test with L1210 [10]; 5% with L1210 [12]; 0% with L1210 [13]. Besides, the concentration for half-maximal inhibition (IC50) in the test with L1210 [2] is 2.5 µM; with L1210 [5], greater than 100 µM. Further, in the test on L1210 [6], the inhibitory constant (Ki) came out at 5.6 µM. For the same molecule, the Activity in test [7] turned out to be 6%; in the test on L1210 [8], 2.14; in test [9] it was 49%; in test [11], 200%; with L1210 [14], 1.84.

Take `CC(C)(C)NCCCCNCCCCNCCCCNC(C)(C)C`: the Polyamine in the test with L1210 [1] worked out at 58%; with L1210 [3], 83%; in the test on L1210 [4] it was 94%; in the test on L1210 [10], 72%; in the test with L1210 [12], 85%; with L1210 [13], 55%. The IC50 in the test on L1210 [2] was 3 µM; in the test with L1210 [5] it was greater than 100 µM. The Activity in test [15] and in test [7] was 100% in each case. In addition, in the test on L1210 [6], affinity was put at a Ki of 56 µM.

On to `CC(C)NCCCNCCCNCCCNC(C)C`, for which the Polyamine in the test on L1210 [1] was 12%; in the test on L1210 [3], 10%; with L1210 [16] it was 64%; with L1210 [10] it was 53%; in the test with L1210 [12], 26%; in the test on L1210 [13], 0%. The IC50 in the test on L1210 [2] was 1.2 µM; with L1210 [5], greater than 100 µM. For the same molecule, the Ki with L1210 [6] was found to be 40 µM. For the same molecule, the figures for the Activity in test [7], in test [9] and in test [11] were 100%, 100% and 180%, respectively.

Regarding `CCNCCCNCCCCNCCCN`, the Activity came out at 10% in test [17], 27% in test [9] and 150% in test [11].

For `CNCCCNCCCCNCCCNC`, the Polyamine with L1210 [1] worked out at 0%; with L1210 [3], 0%; in the test on L1210 [4], 21%; in the test on L1210 [18], 24%; in the test on L1210 [12] it was 0%; with L1210 [13] it was 0%. This molecule also had a half-inhibitory concentration (IC50) in the test with L1210 [5] greater than 100 µM. In the test on L1210 [6], this molecule registered an inhibitory constant (Ki) of 1.1 µM. Moreover, the Activity in [7] turned out to be 3%; with L1210 [8], 1.26; in test [9], 40%; in test [11], 300%; in the test with L1210 [14], 1.24.

`CCNCCCNCCCNCCCN`: the Polyamine with L1210 [1] was found to be 2%; with L1210 [3], 0%; in the test with L1210 [4], 11%; in the test with L1210 [10], 11%; in the test with L1210 [12], 5%; with L1210 [13], 0%. The IC50 is 2.5 µM in the test with L1210 [2] and greater than 100 µM in the test on L1210 [5]. In the test with L1210 [6], this molecule registered an inhibitory constant (Ki) of 7.7 µM. Further, the Activity in test [7] is 5%; with L1210 [8] it was 1.69; in test [9], 33%; in [11] it was 410%; in the test on L1210 [14], 1.72.

Regarding `CNCCCCNCCCCNCCCCNC`, the Polyamine in the test on L1210 [1] amounted to 0%; in the test on L1210 [3] it was 0%; in the test on L1210 [4], 30%; in the test on L1210 [10] it was 27%; with L1210 [12], 0%; in the test on L1210 [13], 0%. In addition, the IC50 was 0.32 µM in the test with L1210 [2] and greater than 100 µM in the test with L1210 [5]. The molecule also gave a Ki with L1210 [6] of 0.97 µM. In addition, the Activity was determined as 4% in test [7]; 1.49 with L1210 [8]; 45% in [9]; 140% in [11]; 1.03 in the test on L1210 [14].
